Test results reported in the EternaBench riboswitch data.

Tested on: MS2 coat protein
Test: apparent Kd, MS2 coat protein; higher = weaker binding; RNA-MaP array
Procedure, shortened: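 Designs measured on fewer than 10 clusters were excluded from the data. The rest were RNAs transcribed from sequenced DNA templates on an Illumina sequencing chip and incubated at room temperature, with or without input ligand, with fluorescently labeled MS2 coat protein at 1.5 nM to 3 μM for 0.8–1.5 h at the lowest to 10–20 min at the highest concentrations. Apparent Kd is the median of the per-cluster binding-curve fits.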

[1] = designed as: OFF switch for flavin mononucleotide, no ligand
[2] = ligand present: flavin mononucleotide, designed as: OFF switch for flavin mononucleotide
[3] = designed as: ON switch for flavin mononucleotide, no ligand
[4] = ligand present: flavin mononucleotide, designed as: ON switch for flavin mononucleotide

| Sequence | apparent Kd [1] [nM] | apparent Kd [2] [nM] | apparent Kd [3] [nM] | apparent Kd [4] [nM] | further results |
| --- | --- | --- | --- | --- | --- |
| CGAAAACAUGAGGAUCACCCAUGUUAGGAUAUGAGGAUGGUAUAGUAUACGGUGUAGAUCAGAAGGAACGGUGG | 11.4 | 11.6 |  |  |  |
| CGAAUCAACCGGCAGGAUAUGAAAACUAAAACAUGAGGAUCACCCAUGUCGGACAAGAACAUGAUACAGAAGGGCCACGUAACAAG |  |  | 95.5 | 26.3 |  |
| CGCCGUACGUCAGGAUAUCACAAUUGGAUCCAUCACAUGAGGAUCACCCAUGUUUACAAGUAGAAUGAGAAGGGACAAGGAUAA |  |  | 49.3 | 43.8 |  |
| CGGGAACAUGAGGAUCACCCAUGUCAGGAUAUACGCGAUGGCAACAGUGAUUGUUUGUGUAGAAGGGACUUACG | 33.3 | 30.2 |  |  |  |
| CGUCCCUAGCAGAAGGUUCUUUGGGCUGCAGUGAAAGGAUAUGCCAGCACAUGAGGAUCACCCAUGUCUGUCGGAUGCACCAGA |  |  | 63.9 | 47 |  |
| CGUGCAUGCUAGUAGGAUAUCCCGCAUGAAACAUGAGGAUCACCCAUGUAGAAGAUCUAUGAUCGGGAGAAGGACUCGUGAGAAAC |  |  | 34.6 | 12.1 |  |
| CUAAAACAUGAGGAUCACCCAUGUCAUUUAACUCAAGGAUAUAGAUCUGAGAGCUCAGCGCUAGAAGGUGAUUUUG |  |  | 55.1 | 40.3 |  |
| CUAACACAUGAGGAUCACCCAUGUUAGGAUAUCAGCUGCAGCGCUCGACUGCAAUUUAUGAGAAGGAACUGUGG | 17.5 | 24.2 |  |  |  |
| CUAGGUCAAGGAUAUACAUGAGGAUCACCCAUGUAAGAACCUAGUAGGGUCGUCCGAGGUAGAAGGUGAGCAUU | 24.9 | 19.6 |  |  |  |
| CUCAUGAGGAAGAAGGAUUAGGUCAGUGCAGUAAUAGGAUAUUCGUAACACAUGAGGAUCACCCAUGUCUACUCCGGAGCGACA |  |  | 182 | 81.1 |  |
| CUCGCAAAUGGAGGAUAUGCCGAGAUCCCUAUCCUCAGGACCUCCACAUGAGGAUCACCCAUGUUGCAGAAGGCCAGUGUGAAG | 14.4 | 12.2 |  |  |  |
| GAAAGGGCAAAGAAGGAGGUCCGAGCUCGGCGCCUAGGAUAUUUCUUAACCACAUGAGGAUCACCCAUGUUGACUGUAGUGUGA | 31.5 | 29 |  |  |  |
| GAAAUCAGAGAGAAGGGUUUACAUCCGACAUGAGGAUCACCCAUGUAGUAAAACUACGACAACUAACAGGAUAUCACUGGCACC |  |  | 208 | 176 |  |
| GAACGGAGAGAAGGAUAUGGCAUAUUGCCUCACAUGAGGAUCACCCAUGUCAAGACAAAGCGAUCCCAGAAGGUCUCACAACAU |  |  | 60.1 | 26.8 |  |
| GAAUGAAUACAAGGAUAUCCCACAUGAGGAUCACCCAUGUAAAUACAAAUGUAAUACGUUGCUAAGGAGAAGGUGUAGAACAAA |  |  | 113 | 28.9 |  |
| GACAGAAAGUCAGGAUAUGAACGGUCAUGACAUGAGGAUCACCCAUGUUUCUUGUGCACCCUGCGUCAGAAGGGACUAGUGAGG |  |  | 19.3 | 12.8 |  |
| GACAUCCUCACAAUACAUGAGGAUCACCCAUGUGAAGUGGCCUAGGAUAUUCAAGAGUGGGUCACGAAGAAGGAGGCUGCAGGA | 33.3 | 28.3 |  |  |  |
| GACCGGACAUCCUAGGAUAUUUAUACUGAUACAUGAGGAUCACCCAUGUUUGGAAACAUCGUACGAAAGAAGGAGGAGACCUCUGA |  |  | 11.7 | 10.8 |  |
| GACCGUGUCAAUCAUCAUCAACAUGAGGAUCACCCAUGUACCAAGGAUAUCUCGCACUACAAGUCAGAGAAGGUGGGUUUACUC |  |  | 241 | 152 |  |
| GACGCUGCAGGAUAUACUACGAGACUCACCCACAUUAUAUGACAUGAGGAUCACCCAUGUAGAAGGGCAAUGUG | 10.4 | 12.6 |  |  |  |
| GACGUGUCGCAGAAGGUGGCGAGGAUAGACAUGAGGAUCACCCAUGUGGGACGCGUUAGGUCUGCCAAGGAUAUGCGCAACUCU | 54.3 | 28.7 |  |  |  |

| Sequence | apparent Kd [1] [nM] | apparent Kd [2] [nM] | apparent Kd [3] [nM] | apparent Kd [4] [nM] | further results |
| --- | --- | --- | --- | --- | --- |
| GAGAGAAAGCCAGGAUAUUAGAACUAGGCACAUGAGGAUCACCCAUGUGGUGAUGAUCAUAAGACUAAGAAGGGGCACCGGAUU |  |  | 521 | 450 |  |
| GAGAGGGCUUGAGGAUAUCUUCACUCCGACAUGAGGAUCACCCAUGUAUUCCGUUGAUCGUUGGGAGAGAAGGCAACUUUGUAA | 58 | 54 |  |  |  |
| GCAAGAGAGCAGAAGGUUGAGGGCGUUCCCGUUUACAUGAGGAUCACCCAUGUUGCUAACAUGUCAAAGGAUAUGCCUAACGCU | 70.8 | 63.8 |  |  |  |
| GCAAUAACAGCAGGAUAUCGUCUCACAUGAGGAUCACCCAUGUUACUAAGUGGCUACUAGGAUUACGAGAAGGGCUGUCCACGC | 10.7 | 7.78 |  |  |  |
| GCAGGUAAGUAGAAGGGUCGCACCAUACUGACGACAGGAUAUACUGUCCGAAACUCGUCAUUACAUGAGGAUCACCCAUGUUUA | 21.2 | 11.1 |  |  |  |
| GCAGUUGGUCUCUCACAUGAGGAUCACCCAUGUUCUUAGUUUCAGGAUAUAUGAGCGAAUUGCGGAUAGAAGGGAAACAGUCAC | 41.6 | 49.7 |  |  |  |
| GCAUGGACAUGAGGAUCACCCAUGUGUCGCCCUGGACCCGUUAGAAGGCCGUUCCAGAGAACAACGGAGGAUAUAAUUACAGCC |  |  | 35.7 | 27 |  |
| GCCGUUCGAGAGAAGGUUGUACGCGCCACGCGCACAUGAGGAUCACCCAUGUCCUCCAAACUCACAAAGGAUAUCUUAAGAACA | 415 | 508 |  |  |  |
| GCCUAGCUAGGAUAUACCAGAGUGUAUACUUAUGUGGAUCGACAUGAGGAUCACCCAUGUAGAAGGAGCAAGAU | 30.8 | 58 |  |  |  |
| GCCUUAGGGGCAGGAUAUUUCGAGGACCUCAACAUGAGGAUCACCCAUGUACCGCAAUCGUCUCUAAAGAAGGGCCUCUUGCUC |  |  | 53.9 | 28.5 |  |
| GCGCGGCGUGAAGGAUAUGGUUCAGUACAUGAGGAUCACCCAUGUCAGACAGCAUCGGGGCCGUCCCAGAAGGUCACACGUUUU |  |  | 9.14 | 7.36 |  |
| GCUUAGAAACCUGAUACCAGUCAGCCCUAUGACAUGAGGAUCACCCAUGUGAUACUCACGGACCCUUGGCAGCAGGGUCGAUUAC |  |  |  |  | apparent Kd (designed as: ON switch for theophylline, no ligand): 695 nM; apparent Kd (ligand present: theophylline, designed as: ON switch for theophylline): 429 nM |
| GCUUGACAUGAGGAUCACCCAUGUAAAUGAGAGACAGGAUAUACGAGACACGUAGGGUAGGUAGAAGGGUCGACUG |  |  | 15.1 | 9.69 |  |
| GGAAUCUUUCGAGGAUAUGUCCCACAAUAGUGCCUACCGGGUAACAUGAGGAUCACCCAUGUGAGACAGAAGGCGAGGUUUGGC | 9.86 | 38 |  |  |  |
| GGCGUAUCAGGAUAUGCGUUUUGAGACAUGAGGAUCACCCAUGUCCUUAGCUCAGUUAAAGCAGAAGGGAUUAUUA | 16.9 | 34.1 |  |  |  |
| GGCUCCGUAGGAUAUCGUAUUAGCGACAUGAGGAUCACCCAUGUUCAUUUGUCCUCAAUACGAGAAGGACGAACUC | 16.1 | 18.3 |  |  |  |
| GGGGGUUGGACAGGAUAUAGAGGUCUCGUGUGGAGAUGCACAACGACAUGAGGAUCACCCAUGUGCUAGAAGGGUCUGCGAUAG |  |  | 19.3 | 16.1 |  |
| GGGUCGCGUUCGGCCGCCACUUGGAAACAUGAGGAUCACCCAUGUCAUAUGGUGGGACAUGUUGUAAGGACCGGGAACCGUCCUA |  |  |  |  | apparent Kd (designed as: OFF switch for tryptophan, no ligand): 64.2 nM; apparent Kd (ligand present: tryptophan, designed as: OFF switch for tryptophan): 88.1 nM |
| GGUGAGUCAGGAUAUUGUGCAUUUGAGACCCACACGGGACACAAGAAGGGACAUGAGGAUCACCCAUGUGCUCA | 9.73 | 12.8 |  |  |  |
| GGUUAACAUGAGGAUCACCCAUGUAAGGAUAUCGGGCUGUCCAGGCGAUAGUACACGUCGAGAAGGUACGCGGU | 10.8 | 12.2 |  |  |  |
